Activity calls are given as the source filed them. No cut-off for these calls is given here.
Columns and labels:
[1] = target: T1, Orexin receptor type 2 (Homo sapiens) (UniProt O43614); assay: Agonist activity at human OX2R expressed in CHOK1 cells at 10 uM by calcium mobilization assay relative to orexin-A; format: functional, cell-based; conditions: CHO-K1
T1 sequence (whole entry): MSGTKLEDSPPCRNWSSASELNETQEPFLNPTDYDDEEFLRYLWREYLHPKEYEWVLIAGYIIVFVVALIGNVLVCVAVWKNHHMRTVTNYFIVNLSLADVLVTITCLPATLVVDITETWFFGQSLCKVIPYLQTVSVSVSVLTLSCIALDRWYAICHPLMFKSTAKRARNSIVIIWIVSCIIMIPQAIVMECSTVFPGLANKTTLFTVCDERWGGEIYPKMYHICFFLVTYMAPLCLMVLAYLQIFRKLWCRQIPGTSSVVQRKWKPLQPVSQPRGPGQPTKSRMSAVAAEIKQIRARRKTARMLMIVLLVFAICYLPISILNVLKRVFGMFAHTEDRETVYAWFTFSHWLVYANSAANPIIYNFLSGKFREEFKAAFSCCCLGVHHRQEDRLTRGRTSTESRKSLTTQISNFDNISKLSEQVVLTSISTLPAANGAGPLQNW

[2] = target: T1, Orexin receptor type 2 (Homo sapiens); assay: Agonist activity at human OX2R expressed in CHOK1 cells at 10 uM by NFAT-response luciferase reporter gene assay relative to orexin-A; format: cell-based; conditions: CHO-K1
[3] = target: T2, Orexin receptor type 2 (Homo sapiens, UniProt O43614); assay: Agonist activity at human OX2R expressed in CHOK1 cells by calcium mobilization assay
T2 sequence (O43614 whole entry): T1 sequence (whole entry)

[4] = target: T1, Orexin receptor type 2 (Homo sapiens); assay: Agonist activity at human OX2R expressed in CHOK1 cells at 5 uM by NFAT-response luciferase reporter gene assay relative to orexin-A; format: cell-based; conditions: CHO-K1
[5] = target: T1, Orexin receptor type 2 (Homo sapiens); assay: Agonist activity at human OX2R expressed in CHOK1 cells at 5 uM by calcium mobilization assay relative to orexin-A; format: functional, cell-based; conditions: CHO-K1
[6] = Stability in pH 8.0 buffer; format: physicochemical
[7] = target: T2, Orexin receptor type 2; assay: biochemical
[8] = target: T3, Orexin/Hypocretin receptor type 1 (Homo sapiens) (UniProt O43613); assay: Agonist activity at human OX1R expressed in CHOK1 cells by calcium mobilization assay relative to orexin-A; format: functional, cell-based; conditions: CHO-K1
T3 sequence (whole entry): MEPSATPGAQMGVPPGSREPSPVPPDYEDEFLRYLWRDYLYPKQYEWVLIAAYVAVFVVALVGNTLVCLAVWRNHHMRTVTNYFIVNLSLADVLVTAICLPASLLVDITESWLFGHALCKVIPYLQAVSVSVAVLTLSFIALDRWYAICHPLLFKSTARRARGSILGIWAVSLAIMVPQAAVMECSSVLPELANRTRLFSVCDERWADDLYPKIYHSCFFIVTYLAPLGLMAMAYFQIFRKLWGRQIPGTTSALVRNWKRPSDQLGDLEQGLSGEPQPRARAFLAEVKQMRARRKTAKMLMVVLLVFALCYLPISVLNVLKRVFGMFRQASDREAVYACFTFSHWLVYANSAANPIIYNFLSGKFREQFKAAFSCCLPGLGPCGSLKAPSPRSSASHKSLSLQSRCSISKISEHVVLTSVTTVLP

[9] = target: T4, Orexin/Hypocretin receptor type 1 (Homo sapiens, UniProt O43613); assay: Agonist activity at human OX1R expressed in CHOK1 cells by calcium mobilization assay; format: functional, cell-based, CHO-K1
T4 sequence (O43613 whole entry): T3 sequence (whole entry)

[10] = system: CHO-K1; assay: Selectivity index, ratio of EC50 for human OX1R expressed in CHOK1 cells to EC50 for human OX2R expressed in CHOK1 cells; format: cell-based
[11] = target: T1, Orexin receptor type 2 (Homo sapiens); assay: Agonist activity at human OX2R expressed in CHOK1 cells at 1 uM by calcium mobilization assay relative to orexin-A; format: functional, cell-based; conditions: CHO-K1
[12] = target: T1, Orexin receptor type 2 (Homo sapiens); assay: Agonist activity at human OX2R expressed in CHOK1 cells at 10 uM by calcium mobilization assay relative to orexin-A; conditions: CHO-K1
[13] = target: T2, Orexin receptor type 2; assay: Agonist activity at human OX2R expressed in CHOK1 cells by NFAT-response luciferase reporter gene assay; format: cell-based; conditions: cho-k1
[14] = system: Mus musculus; assay: Induction of wakefullness in C57BL/6J mouse assessed as increase in wake time by measuring EEG/EMG signals at 260 nmol, icv dosed on every other day during light phase; format: functional
In short: (§1)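 Intracerebroventricular injection during the light phase, given at 6 h into the light phase (ZT6). Saline was the vehicle control. Sleep/wake states were scored from EEG/EMG recordings, and the read-out was cumulative time awake within 2 h after dosing. Wild-type C57BL/6J mice and OX1R/OX2R double-knockout mice were used.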

[15] = system: Mus musculus; assay: Induction of wakefullness in C57BL/6J mouse assessed as EEG/EMG signals at 32 to 260 nmol, icv dosed on every other day during light phase; format: functional, organism-based; in short: as §1
[16] = system: Mus musculus; assay: Induction of wakefullness in OX1R/OX2R double knock out C57BL/6J mouse assessed as increase in wake time by measuring EEG/EMG signals at 260 nmol, icv dosed on every other day during light phase; format: functional, organism-based; in short: as §1

COc1ccccc1C(=O)NCCNc1ccc(NS(=O)(=O)c2cc(C(C)C)c(C)cc2OC)cc1
Efficacy [1]: 12%
Efficacy [2]: 18%

COc1ccc(-c2cccc(C(=O)N(C)C)c2)cc1S(=O)(=O)Nc1cccc(NCCNC(=O)c2ccccc2)c1
EC50 [3]: > 10000 nM

COc1ccccc1C(=O)NCCNc1cc(C)ccc1NS(=O)(=O)c1cc(C(C)C)c(C)cc1OC
Efficacy [1]: inactive
Efficacy [2]: 9%

Cc1ccc(S(=O)(=O)n2nc(OC(=O)c3c(-c4ccccc4Cl)noc3C)cc2N)cc1
Efficacy [4]: 36%
Efficacy [5]: inactive
Stability [6]: Unstable

COc1ccc(-c2cccc(C(=O)N(C)C)c2)cc1S(=O)(=O)Nc1cccc(NCCNC(=O)c2cccc(C)c2)c1
Ki [7]: 770 nM
Emax [8]: 100%

COc1ccccc1C(=O)N[C@H]1CC[C@H](CNS(=O)(=O)c2cc(C(C)C)c(C)cc2OC)CC1
Efficacy [1]: inactive
Efficacy [2]: 24%

COc1ccccc1C(=O)NCCNc1cccc(NS(=O)(=O)c2cc(-c3cccc(C(=O)N(C)C)c3)ccc2OC)c1
EC50 ([9]; read-out: EC50): 5.23 µM
Ratio EC50 [10]: 105
Emax [11]: 74%
Emax [8]: 46%

COc1ccc(-c2cccc(C(=O)N(C)C)c2)cc1S(=O)(=O)Nc1cccc(NCCNC(=O)c2cccc(Cl)c2)c1
EC50 ([9]; read-out: EC50): 5.72 µM
EC50 [3]: 94 nM
Ratio EC50 [10]: 60
Emax [8]: 73%

COc1ccccc1C(=O)NCCNc1cccc(NS(=O)(=O)c2cc(-c3cccnc3)ccc2OC)c1
Emax [12]: 88%

COc1ccc(-c2cccc(C(=O)N(C)C)c2)cc1C(=O)Nc1cccc(NCCNC(=O)c2cccc(C)c2)c1
EC50 ([9]; cho-k1): Not Active
EC50 [13]: Not Active

COc1ccccc1C(=O)NCCNc1cccc(NS(=O)(=O)c2cc(C(C)C)c(C)cc2OC)c1
Efficacy [1]: 22%
Efficacy [2]: 33%

COc1cccc(-c2ccc(OC)c(S(=O)(=O)Nc3cccc(NCCNC(=O)c4ccccc4OC)c3)c2)c1
EC50 [3]: 800 nM
Emax [11]: 54%

COC(=O)c1cccc(-c2ccc(OC)c(S(=O)(=O)Nc3cccc(NCCNC(=O)c4ccccc4OC)c3)c2)c1
EC50 [3]: > 10000 nM
Emax [12]: 49%

CNC(=O)c1cccc(-c2ccc(OC)c(S(=O)(=O)Nc3cccc(NCCNC(=O)c4ccccc4OC)c3)c2)c1
Emax [11]: 98%

COc1ccc(-c2cccc(C(=O)N(C)C)c2)cc1S(=O)(=O)Nc1cccc(NCCNC(=O)c2ccccc2N(C)C)c1.Cl
Time [14]: 53 min

COc1ccc(-c2cccc(C(=O)N(C)C)c2)cc1S(=O)(=O)Nc1cccc(NCCNC(=O)c2ccccc2N(C)C)c1 [listing 1 of 2 here]
Activity [15]: Dose-dependent effect
Activity [16]: inactive
Emax [8]: 55%

COc1ccccc1C(=O)NCCNc1cccc(NS(=O)(=O)c2cc(-c3cccc(C(=O)N4CCC4)c3)ccc2OC)c1
EC50 [3]: 235 nM
Emax [12]: 85%

COc1ccc(-c2cccc(C(=O)N(C)C)c2)cc1S(=O)(=O)Nc1cccc(NCCNC(=O)c2ccccc2Cl)c1
EC50 ([9]; read-out: EC50): 6.13 µM
Ratio EC50 [10]: 198
Emax [8]: 50%

COc1ccccc1C(=O)NCCNc1cccc(NS(=O)(=O)c2cc(-c3cccc(N)c3)ccc2OC)c1
EC50 [3]: > 1000 nM
Emax [12]: 73%

COc1ccccc1C(=O)NCCNc1cccc(NS(=O)(=O)c2cc(-c3ccccc3)ccc2OC)c1
EC50 [3]: > 10000 nM
Emax [12]: 48%

COc1ccccc1C(=O)N1CCC(CNS(=O)(=O)c2cc(C(C)C)c(C)cc2OC)CC1
Efficacy [1]: inactive
Efficacy [2]: 16%

COc1ccccc1C(=O)NCCNc1cccc(NS(=O)(=O)c2cc(-c3cccc(F)c3)ccc2OC)c1
EC50 [3]: > 10000 nM
Emax [12]: 47%

COc1cccc(C(=O)NCCNc2cccc(NS(=O)(=O)c3cc(-c4cccc(C(=O)N(C)C)c4)ccc3OC)c2)c1
EC50 ([9]; read-out: EC50): 9.25 µM
Ratio EC50 [10]: 280
Emax [8]: 49%

COc1ccc(-c2cccc(C(=O)N(C)C)c2)cc1S(=O)(=O)Nc1cccc(NCCNC(=O)c2ccccc2N(C)C)c1 [listing 2 of 2 here]
EC50 ([9]; read-out: EC50): 2.75 µM
EC50 [3]: 28 nM

Source: ChEMBL document CHEMBL3621114, “Design and Synthesis of Non-Peptide, Selective Orexin Receptor 2 Agonists” (J Med Chem, 2015)
